The text below walks through data of ChEMBL document CHEMBL1138592, “Pyridopyrimidine based cannabinoid-1 receptor inverse agonists: Synthesis and biological evaluation” (Bioorg Med Chem Lett, 2009).

In one data set the target is Cannabinoid receptor 2 (Homo sapiens, UniProt P34972). The data set is described as follows: Binding affinity to human cannabinoid CB2R expressed in CHO cells. It is filed as cell-based.
Another data set concerns the target Cannabinoid receptor 1 (Homo sapiens, UniProt P21554). The data set is described as follows: Inverse agonist activity at human cannabinoid CB1R expressed in CHO cells assessed as effect on cAMP accumulation. It is filed as functional, cell-based. Background: Changes in cAMP serve as a functional read-out for many G protein-coupled receptors.
Data set [1] relates to Rattus norvegicus. The data set is described as follows: Antiobesity activity in high fat diet-induced obese Sprague-Dawley rat model assessed as suppression of food intake at 3 mg/kg, po after 18 hrs of last dose relative to control. It is filed as functional.
Data set [2] deals with Rattus norvegicus. The data set is described as follows: Antiobesity activity in high fat diet-induced obese Sprague-Dawley rat model assessed as change in body weight at 3 mg/kg, po after 18 hrs of last dose relative to control. It is filed as functional.
Data set [3] can be described thus: Bioavailability in rat. It is filed as ADME, organism-based. As to conditions: in vivo.
The nature of data set [4]: Ratio of drug level in brain to plasma in rat after 4 hrs. It is filed as ADME. Particulars: brain and plasma.
Data set [5] can be described thus: Ratio of drug level in brain to plasma in rat after 0.25 hrs. It is filed as ADME. As to conditions: brain and plasma.
The nature of data set [6]: Half life in rat. It is filed as ADME, organism-based. Particulars: in vivo.
Data set [7] can be described thus: Plasma clearance in rat. It is filed as ADME, organism-based.
Data set [8] relates to Rattus norvegicus. The data set is described as follows: Antiobesity activity in diet-induced obese Sprague-Dawley rat model assessed as suppression of overnight food intake at 3 mg/kg, po administered 1 hr before dark cycle for 14 days measured after […] of last dose. It is filed as functional.
Data set [9] relates to Rattus norvegicus. The data set is described as follows: Antiobesity activity in diet-induced obese Sprague-Dawley rat model assessed as suppression of overnight body weight change at 3 mg/kg, po administered 1 hr before dark cycle for 14 days measured after 18 hrs of last dose. It is filed as functional.
The test system of data set [10] is Rattus norvegicus. The data set is described as follows: Antiobesity activity in high fat diet-induced obese Sprague-Dawley rat model assessed as change in overnight body weight at 10 mg/kg, po after 18 hrs. It is filed as functional.
Data set [11] has as its system Rattus norvegicus. The data set is described as follows: Antiobesity activity in high fat diet-induced obese Sprague-Dawley rat model assessed as suppression of food intake at 10 mg/kg, po after 18 hrs. It is filed as functional.
Data set [12] is described as follows: Half life in dog. It is filed as ADME, organism-based, Canis lupus familiaris. As to conditions: in vivo.
Data set [13] can be described thus: Bioavailability in monkey. It is filed as ADME, organism-based, Macaca mulatta. Particulars: rhesus monkey, in vivo. Put shortly:
(§1)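 Pharmacokinetic study in rhesus macaque. Reported parameters are bioavailability F (%), half-life T1/2 (h) and plasma clearance Clp (mL/min/kg).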

The nature of data set [14]: Half life in monkey. Particulars: rhesus monkey, in vivo. It is filed as ADME, organism-based, Macaca mulatta. Put shortly: as §1
A short description of data set [15]: Bioavailability in dog. It is filed as ADME, organism-based, Canis lupus familiaris. As to conditions: in vivo.
Data set [16] in a line: Plasma clearance in dog. It is filed as ADME, organism-based, Canis lupus familiaris.
Data set [17] can be described thus: Plasma clearance in monkey. As to conditions: rhesus monkey. It is filed as ADME, organism-based, Macaca mulatta. Put shortly: as §1

Cannabinoid receptor 2, sequence (P34972 whole entry): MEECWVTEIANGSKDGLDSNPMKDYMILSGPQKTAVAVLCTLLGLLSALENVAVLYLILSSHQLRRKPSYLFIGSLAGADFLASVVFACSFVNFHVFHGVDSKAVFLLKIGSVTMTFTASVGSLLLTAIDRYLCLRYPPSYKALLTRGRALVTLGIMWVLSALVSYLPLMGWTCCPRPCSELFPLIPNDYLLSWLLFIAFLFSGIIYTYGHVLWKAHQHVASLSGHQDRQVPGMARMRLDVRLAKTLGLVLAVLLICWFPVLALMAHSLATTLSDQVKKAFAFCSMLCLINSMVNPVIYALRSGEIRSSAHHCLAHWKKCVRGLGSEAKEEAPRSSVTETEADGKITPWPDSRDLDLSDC
Cannabinoid receptor 1, sequence (P21554 whole entry): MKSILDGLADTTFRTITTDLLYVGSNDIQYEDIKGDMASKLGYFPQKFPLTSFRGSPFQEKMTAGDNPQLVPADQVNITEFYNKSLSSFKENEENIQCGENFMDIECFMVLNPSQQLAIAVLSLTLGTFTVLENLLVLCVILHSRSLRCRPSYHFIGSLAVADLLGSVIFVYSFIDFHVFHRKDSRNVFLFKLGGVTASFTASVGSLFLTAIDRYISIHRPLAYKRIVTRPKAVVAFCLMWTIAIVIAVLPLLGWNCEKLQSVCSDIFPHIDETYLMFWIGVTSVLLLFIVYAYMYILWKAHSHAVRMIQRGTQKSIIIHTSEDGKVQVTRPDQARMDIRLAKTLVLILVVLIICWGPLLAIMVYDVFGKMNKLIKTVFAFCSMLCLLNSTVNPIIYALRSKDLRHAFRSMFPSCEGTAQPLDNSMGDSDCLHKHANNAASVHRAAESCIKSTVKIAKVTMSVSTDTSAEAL

Turning to `CC(C)(C)Nc1nc(C(C)(C)C)nc2nc(-c3ccccc3Cl)c(-c3ccc(Cl)cc3)cc12`, the 50% inhibitory concentration (IC50) (commonly the concentration that inhibits the measured activity by half) on Cannabinoid receptor 2 was more than 2000 nM; on Cannabinoid receptor 1, 2.7 nM.
For `O=c1[nH]c(-c2ccc(Cl)cc2)nc2nc(-c3ccccc3Cl)c(-c3ccc(Cl)cc3)cc12` the same measures were more than 2000 nM and 59 nM.
For `CN(C)c1ccc(-c2cc3c(nc2-c2ccccc2Cl)nc(C(C)(C)C)n2c(=O)[nH]nc32)cc1`, in that order: 770 nM and 28 nM.
For `CC(C)(C)c1nc2nc(-c3ccccc3Cl)c(-c3ccc(Cl)cc3)cc2c2nncn12` the same measures were 3400 nM and 8 nM.
Turning to `CC(C)c1nc(N)c2cc(-c3ccc(Cl)cc3)c(-c3ccccc3Cl)nc2n1`, the IC50 at Cannabinoid receptor 2 was more than 2000 nM; on Cannabinoid receptor 1 it was 190 nM.
`CC(C)(C)c1nc(NCC(F)(F)CO)c2cc(-c3ccc(Cl)cc3)c(-c3ccccc3Cl)nc2n1`: the Activity is on record as 39% in the data set with Rattus norvegicus [1] and -4 g with Rattus norvegicus [2]. Moreover, the IC50 was more than 2000 nM at Cannabinoid receptor 2 and 9.5 nM at Cannabinoid receptor 1.
On to `Cc1nc(O)c2cc(-c3ccc(Cl)cc3)c(-c3ccccc3Cl)nc2n1`, for which the values for the 50% inhibitory concentration (IC50) on Cannabinoid receptor 2 and at Cannabinoid receptor 1 were more than 2000 nM and 2500 nM, respectively.
`CC(C)(C)c1nc2nc(-c3ccc(C#N)cc3Cl)c(-c3ccc(Cl)cc3)cc2c2n[nH]c(=O)n12` registered an IC50 on Cannabinoid receptor 2 of 19000 nM.
For `CCN(CC)C(=O)c1nc(NC(C)C)c2cc(-c3ccc(Cl)cc3)c(-c3ccccc3Cl)nc2n1`, the IC50 at Cannabinoid receptor 2 was found to be 12000 nM; on Cannabinoid receptor 1, 150 nM.
With `CC(C)(C)c1nc2nc(-c3ccccc3Cl)c(-c3cnccc3C#N)cc2c2n[nH]c(=O)n12`, the IC50 worked out at 18000 nM on Cannabinoid receptor 2 and 100 nM on Cannabinoid receptor 1.
At Cannabinoid receptor 2, `CC(C)(C)c1nc(N)c2cc(-c3ccc(Cl)cc3)c(-c3ccc(Cl)cc3Cl)nc2n1` gave an IC50 of 5200 nM.
Regarding `CC(C)(C)c1nc2nc(-c3ccccc3Cl)c(-c3ccc(Cl)cc3)cc2c2n[nH]c(=O)n12`, the bioavailability – broadly, the share of a dose that reaches the circulation, judged against a reference dose that is usually intravenous – in data set [3] is 33%. Besides, the Activity in the data set with Rattus norvegicus [1] is 50%; in the data set with Rattus norvegicus [2], -9 g. In [4], the Kp (usually tissue or fluid exposure divided by exposure in the circulation) at 4 h is 0.59. Besides, the IC50 on Cannabinoid receptor 2 was 3800 nM; on Cannabinoid receptor 1, 1.9 nM. Besides, the Kp at 0.25 h in data set [5] is 0.14. Also, the half-life (commonly the time needed for the level to fall by half in the phase considered) in data set [6] was 5.6 h. Moreover, in [7], the clearance (usually the rate of elimination divided by the concentration) turned out to be 12 mL/min/kg.
With `CC(C)(C)c1nc2nc(-c3ccccc3Cl)c(-c3ccc(Cl)cc3)cc2c(=O)[nH]1`, the IC50 came to 8600 nM at Cannabinoid receptor 2 and 7.4 nM at Cannabinoid receptor 1.
For `CC(C)(C)c1nc(N)c2cc(-c3ccc(Cl)cc3)c(-c3ccccc3Cl)nc2n1` the same measures were 4900 nM and 40 nM.
For `CC(C)c1nc(OCc2ncon2)c2cc(-c3ccc(Cl)cc3)c(-c3ccccc3Cl)nc2n1` the same measures were 6300 nM and 1.1 nM.
For `CC(C)(C)c1nc2nc(-c3ccccc3Cl)c(-c3cccc(Cl)c3)cc2c2n[nH]c(=O)n12`, in that order: 2700 nM and 34 nM.
For `CC(C)(C)c1nc(N2CCNCC2)c2cc(-c3ccc(Cl)cc3)c(-c3ccccc3Cl)nc2n1`, the IC50 was 1800 nM at Cannabinoid receptor 2 and 1.9 nM on Cannabinoid receptor 1.
For `CN(C)c1nc(C(C)(C)C)nc2nc(-c3ccccc3Cl)c(-c3ccc(Cl)cc3)cc12`, in that order: 1800 nM and 8.5 nM.
Take `Cc1nc(N)c2cc(-c3ccc(Cl)cc3)c(-c3ccccc3Cl)nc2n1`: the IC50 was found to be 1100 nM on Cannabinoid receptor 2 and 1500 nM on Cannabinoid receptor 1.
On to `COc1ccc(-c2cc3c(nc2-c2ccccc2Cl)nc(C(C)(C)C)n2c(=O)[nH]nc32)cc1`, for which the IC50 on Cannabinoid receptor 2 came to 891 nM; at Cannabinoid receptor 1 it was 3 nM.
Turning to `C[C@H](NC(=O)C(C)(C)Oc1ccc(C(F)(F)F)cn1)[C@@H](Cc1ccc(Cl)cc1)c1cccc(C#N)c1` [TARANABANT], the values for the Activity in the data set on Rattus norvegicus [8] and with Rattus norvegicus [9] were 49% and -10 g, respectively.
On to `CC(C)c1nc2nc(-c3ccccc3Cl)c(-c3ccc(Cl)cc3)cc2c(=O)[nH]1`, for which the figures for the IC50 at Cannabinoid receptor 2 and on Cannabinoid receptor 1 were 7300 nM and 130 nM, respectively.
For `CC(C)(C)c1nc2nc(-c3ccccc3Cl)c(-c3ccc(C(F)(F)F)cc3)cc2c2n[nH]c(=O)n12`, in that order: 9200 nM and 1.1 nM.
On to `CC(=O)Nc1c(C(C)=O)c(=O)n(C)c2nc(-c3ccc(Cl)cc3Cl)c(-c3ccc(Cl)cc3)cc12` [NAPHTHYRIDINONE], for which the Activity with Rattus norvegicus [1] is 68%; in the data set on Rattus norvegicus [2] it was -4 g. Besides, in data set [5], the Kp at 0.25 h amounted to 0.9. The half-life in data set [6] was more than 8 h.
Regarding `N#Cc1cc(-c2ccc(Cl)cc2)c(-c2ccc(Cl)cc2Cl)nc1Oc1ccc(F)c(F)c1`, the Activity in the data set on Rattus norvegicus [10] was -8 g; in the data set on Rattus norvegicus [11] it was 48%.
For `CC(C)Nc1nc(C(C)(C)C)nc2nc(-c3ccccc3Cl)c(-c3ccc(Cl)cc3)cc12`, the IC50 was more than 2000 nM on Cannabinoid receptor 2 and 4.1 nM at Cannabinoid receptor 1.
For `CC(C)c1nc2nc(-c3ccccc3Cl)c(-c3ccc(Cl)cc3)cc2c(=O)n1Cc1ncon1` the same measures were 9800 nM and 82 nM.
Regarding `CC(C)(C)c1nc2nc(-c3ccc(Cl)cc3Cl)c(-c3ccc(Cl)cc3)cc2c(=O)[nH]1`, the values for the Activity with Rattus norvegicus [1] and with Rattus norvegicus [2] were 21% and 1 g, respectively. The IC50 turned out to be 5500 nM at Cannabinoid receptor 2 and 6 nM at Cannabinoid receptor 1.
Regarding `CCN(CC)c1nc(C(C)(C)C)nc2nc(-c3ccccc3Cl)c(-c3ccc(Cl)cc3)cc12`, the IC50 on Cannabinoid receptor 2 was 2700 nM; at Cannabinoid receptor 1, 2.2 nM.
As for `CC(C)(C)c1nc(-c2ccc(F)cc2)c2cc(-c3ccc(Cl)cc3)c(-c3ccccc3Cl)nc2n1`, the half-inhibitory concentration (IC50) is 9830 nM on Cannabinoid receptor 2 and 0.63 nM at Cannabinoid receptor 1.
Consider `CC(C)(C)c1nc2nc(-c3ccccc3C#N)c(-c3ccc(Cl)cc3)cc2c2n[nH]c(=O)n12`, for which the Activity in the data set with Rattus norvegicus [1] is recorded as 25%; in the data set with Rattus norvegicus [2] it was -2 g. In addition, the results for the IC50 at Cannabinoid receptor 2 and on Cannabinoid receptor 1 were 2400 nM and 3.2 nM, respectively.
As for `CC(=O)c1ccc(-c2cc3c(nc2-c2ccccc2Cl)nc(C(C)(C)C)n2c(=O)[nH]nc32)cc1`, the IC50 on Cannabinoid receptor 2 came to 5800 nM.
As to `Nc1nc(-c2ccc(Cl)cc2)nc2nc(-c3ccccc3Cl)c(-c3ccc(Cl)cc3)cc12`, the IC50 on Cannabinoid receptor 2 was more than 2000 nM; at Cannabinoid receptor 1, 16 nM.
For `COc1nc(C(C)(C)C)nc2nc(-c3ccccc3Cl)c(-c3ccc(Cl)cc3)cc12`, in that order: 8400 nM and 7.5 nM.
As to `CC(C)(C)c1nc2nc(-c3ccccc3Cl)c(-c3ccc(C#N)cc3)cc2c2n[nH]c(=O)n12`, the half-life was 7.4 h in data set [12], 9.9 h in data set [14] and 3.5 h in [6]. Besides, the bioavailability was 53% in data set [3], 9.7% in [13] and 2.1% in [15]. In addition, the Activity in the data set on Rattus norvegicus [1] was 36%; in the data set with Rattus norvegicus [2], -5 g. Besides, the IC50 at Cannabinoid receptor 2 stood at 18000 nM; at Cannabinoid receptor 1, 5.9 nM. In addition, the results for the clearance in [16], in data set [17] and in data set [7] were 24 mL/min/kg, 5.3 mL/min/kg and 4 mL/min/kg, respectively.
